From ChEMBL document CHEMBL4359929, “Piperidine and piperazine inhibitors of fatty acid amide hydrolase targeting excitotoxic pathology” (Bioorg Med Chem, 2019) come the findings set out here.

The source made the active and inactive calls. No cut-off for these calls is given here. A value given as a limit tells only on which side of the number the result lay.

The target of experiment [1] is Cannabinoid receptor 1 (Rattus norvegicus) (UniProt P20272). In words: Displacement of [3H]CP55940 from CB1 receptor in rat brain by competition-equilibrium binding analysis. A general note: In a radioligand displacement assay an active substance lowers the binding of a labelled ligand.
Target sequence in this assay (P20272 whole entry, looked up): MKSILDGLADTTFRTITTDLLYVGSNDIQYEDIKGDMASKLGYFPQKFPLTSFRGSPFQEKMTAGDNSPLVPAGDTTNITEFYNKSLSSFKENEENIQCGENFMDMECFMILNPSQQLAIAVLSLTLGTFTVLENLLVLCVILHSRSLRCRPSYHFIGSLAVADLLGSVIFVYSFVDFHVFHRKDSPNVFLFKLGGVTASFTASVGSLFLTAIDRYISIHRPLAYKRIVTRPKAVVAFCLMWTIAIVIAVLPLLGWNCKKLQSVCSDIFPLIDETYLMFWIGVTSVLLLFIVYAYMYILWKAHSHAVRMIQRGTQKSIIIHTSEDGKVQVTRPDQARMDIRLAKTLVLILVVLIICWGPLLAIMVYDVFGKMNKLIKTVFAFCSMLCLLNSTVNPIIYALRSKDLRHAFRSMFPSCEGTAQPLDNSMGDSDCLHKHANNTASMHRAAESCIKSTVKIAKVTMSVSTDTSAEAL
Experiment [2] deals with T1, Fatty-acid amide hydrolase 1 (Rattus norvegicus, UniProt P97612).
T1 sequence (P97612 whole entry): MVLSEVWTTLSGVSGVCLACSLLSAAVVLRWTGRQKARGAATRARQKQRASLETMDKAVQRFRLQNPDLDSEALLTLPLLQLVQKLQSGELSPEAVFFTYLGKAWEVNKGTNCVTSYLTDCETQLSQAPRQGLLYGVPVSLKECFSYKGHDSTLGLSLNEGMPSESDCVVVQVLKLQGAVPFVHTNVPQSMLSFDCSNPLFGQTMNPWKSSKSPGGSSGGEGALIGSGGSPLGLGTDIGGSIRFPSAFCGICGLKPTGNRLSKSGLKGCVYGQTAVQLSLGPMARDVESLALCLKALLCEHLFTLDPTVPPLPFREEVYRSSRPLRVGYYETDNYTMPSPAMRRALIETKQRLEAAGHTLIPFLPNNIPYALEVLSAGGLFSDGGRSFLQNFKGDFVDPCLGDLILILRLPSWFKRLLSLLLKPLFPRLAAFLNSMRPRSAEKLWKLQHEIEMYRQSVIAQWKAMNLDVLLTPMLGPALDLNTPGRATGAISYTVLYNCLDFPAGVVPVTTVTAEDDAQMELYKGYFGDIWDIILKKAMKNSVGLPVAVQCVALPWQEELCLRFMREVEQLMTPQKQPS
In words: Inhibition of rat recombinant His/GST-tagged FAAH expressed in Escherichia coli cells using AAMCA as substrate incubated for 15 mins followed by substrate addition and measured after every 20 mins for 4 hrs by fluorescence based assay. The gist of the method:
(§1)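 Fluorescent enzyme assay in throughput format. Human recombinant FAAH or purified rat FAAH used arachidonoyl 7-amino-4-methylcoumarin amide as substrate; human recombinant MGL was run by a similar fluorometric procedure.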

Experiment [3] is filed under the species Homo sapiens. In words: Selectivity ratio of IC50 for human full length ABHD6 expressed in Escherichia coli cells to IC50 for human recombinant MBP-tagged FAAH expressed in Escherichia coli cells by fluorescence based assay.
For experiment [4], the target named is Cannabinoid receptor 2 (Mus musculus) (UniProt P47936). In words: Displacement of [3H]CP55940 from mouse CB2 receptor expressed in HEK293 cells by competition-equilibrium binding analysis. The class given is cell-based. The gist of the method: (§2)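 HEK293 cell membranes expressing mouse or human CB2; competition-equilibrium binding against [3H]CP-55,940.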
Cannabinoid receptor 2 (Mus musculus), sequence (P47936 whole entry): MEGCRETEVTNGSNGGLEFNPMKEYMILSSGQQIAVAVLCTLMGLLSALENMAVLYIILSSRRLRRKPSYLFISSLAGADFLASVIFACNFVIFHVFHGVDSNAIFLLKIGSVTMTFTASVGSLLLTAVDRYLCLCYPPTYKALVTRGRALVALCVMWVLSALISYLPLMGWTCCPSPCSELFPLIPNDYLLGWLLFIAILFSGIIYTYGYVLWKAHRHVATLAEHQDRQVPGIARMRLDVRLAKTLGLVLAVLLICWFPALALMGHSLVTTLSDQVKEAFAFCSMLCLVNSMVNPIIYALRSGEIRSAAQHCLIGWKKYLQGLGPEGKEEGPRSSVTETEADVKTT

For experiment [5], the target named is Cannabinoid receptor 1 (Rattus norvegicus) (UniProt P20272). Kind of experiment: Displacement of [3H]CP55940 from CB1 receptor in rat brain by competition-equilibrium binding analysis. Type of experiment: tissue-based. In a few lines: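 Rat brain membranes as CB1 source; competition-equilibrium binding against [3H]CP-55,940.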
Target sequence in this assay (P20272 whole entry): as the sequence (P20272 whole entry, looked up) above
Experiment [6] concerns the target Cannabinoid receptor 2 (Homo sapiens) (UniProt P34972). In words: Displacement of [3H]CP55940 from human CB2 receptor expressed in HEK293 cells by competition-equilibrium binding analysis. Type of experiment: cell-based. The gist of the method:
as §2

Experiment [7] deals with T2, Monoglyceride lipase (Homo sapiens, UniProt Q99685).
T2 sequence (Q99685 whole entry): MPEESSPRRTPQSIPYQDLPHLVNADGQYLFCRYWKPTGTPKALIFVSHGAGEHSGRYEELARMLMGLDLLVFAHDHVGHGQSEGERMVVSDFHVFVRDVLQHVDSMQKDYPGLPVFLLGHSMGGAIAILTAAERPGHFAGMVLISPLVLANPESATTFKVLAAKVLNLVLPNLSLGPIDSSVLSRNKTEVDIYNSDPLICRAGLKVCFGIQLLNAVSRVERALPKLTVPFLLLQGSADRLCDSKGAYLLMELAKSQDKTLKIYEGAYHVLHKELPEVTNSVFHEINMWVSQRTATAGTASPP
In words: Inhibition of human recombinant His-tagged MGL expressed in Escherichia coli BL21 DE3 cells using AHMMCE as substrate preincubated with enzyme for 15 mins followed by substrate addition and measured after every 15 mins for 3 hrs by fluorescence based assay. The gist of the method: as §1

Experiment [8] is described as follows: Selectivity ratio of IC50 for human full length ABHD6 expressed in Escherichia coli cells to IC50 for rat recombinant His/GST-tagged FAAH expressed in Escherichia coli cells by fluorescence based assay.
The target of experiment [9] is T3, Fatty-acid amide hydrolase 1 (Homo sapiens, UniProt O00519).
T3 sequence (O00519 whole entry): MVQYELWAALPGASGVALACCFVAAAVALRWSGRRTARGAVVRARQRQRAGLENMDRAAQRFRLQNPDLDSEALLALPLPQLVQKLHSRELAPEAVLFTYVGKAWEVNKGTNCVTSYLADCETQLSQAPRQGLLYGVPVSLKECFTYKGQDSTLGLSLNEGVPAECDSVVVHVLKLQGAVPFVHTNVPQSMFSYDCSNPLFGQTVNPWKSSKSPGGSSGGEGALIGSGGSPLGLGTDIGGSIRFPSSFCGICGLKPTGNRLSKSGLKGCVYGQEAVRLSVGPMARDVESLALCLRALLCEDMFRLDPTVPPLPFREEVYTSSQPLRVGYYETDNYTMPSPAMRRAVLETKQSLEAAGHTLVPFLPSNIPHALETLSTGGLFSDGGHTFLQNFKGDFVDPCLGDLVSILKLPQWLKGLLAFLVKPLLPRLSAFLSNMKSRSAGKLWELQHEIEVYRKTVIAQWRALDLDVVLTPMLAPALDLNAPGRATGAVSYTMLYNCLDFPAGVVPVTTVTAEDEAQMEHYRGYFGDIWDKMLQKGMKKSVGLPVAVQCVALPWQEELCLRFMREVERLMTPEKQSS
Kind of experiment: Inhibition of human recombinant MBP-tagged FAAH expressed in Escherichia coli cells using AAMCA as substrate incubated for 15 mins followed by substrate addition and measured after every 20 mins for 4 hrs by fluorescence based assay. In a few lines:
as §1

For experiment [10], the species on record is Homo sapiens. In words: Selectivity ratio of IC50 for human recombinant His-tagged MGL expressed in Escherichia coli BL21 DE3 cells to IC50 for human recombinant MBP-tagged FAAH expressed in Escherichia coli cells by fluorescence based assay.
The nature of experiment [11]: Selectivity ratio of IC50 for human recombinant His-tagged MGL expressed in Escherichia coli BL21 DE3 cells to IC50 for rat recombinant His/GST-tagged FAAH expressed in Escherichia coli cells by fluorescence based assay.

Cannabinoid receptor 2 (Homo sapiens), sequence (P34972 whole entry): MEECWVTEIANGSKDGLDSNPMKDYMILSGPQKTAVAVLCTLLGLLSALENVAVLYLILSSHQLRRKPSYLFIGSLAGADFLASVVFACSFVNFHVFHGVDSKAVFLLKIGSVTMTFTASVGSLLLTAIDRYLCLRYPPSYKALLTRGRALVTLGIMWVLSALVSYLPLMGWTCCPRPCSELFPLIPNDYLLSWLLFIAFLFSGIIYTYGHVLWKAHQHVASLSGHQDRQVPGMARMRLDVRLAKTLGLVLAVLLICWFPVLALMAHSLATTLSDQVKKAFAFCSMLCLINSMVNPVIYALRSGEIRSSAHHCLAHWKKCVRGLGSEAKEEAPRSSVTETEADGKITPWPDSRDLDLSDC

As to `CN(C)c1ccc(C2CCN(C(=O)Oc3cccc(N4CCOCC4)c3)CC2)cc1`, the outcome in experiment [1], in experiment [4], in [5] and in experiment [6] was inactive. Also, the IC50 (commonly the point on the concentration scale where inhibition reaches its midpoint) is 14.7 nM in [2], > 1000 nM in experiment [7] and 31 nM in [9]. Moreover, the Ratio IC50 in experiment [3], in experiment [8], in [10] and in [11] was > 1000 each time.

On to `O=C(Oc1cccc(N2CCS(=O)(=O)CC2)c1)N1C[C@H]2C[C@@H]1CN2c1ccc(F)cc1`, for which the outcome in [1], in [4], in experiment [5] and in [6] was inactive. Also, the half-maximal inhibitory concentration (IC50) was 17.1 nM in experiment [2], > 1000 nM in experiment [7] and 20.3 nM in [9]. In addition, the Ratio IC50 in experiment [3], in experiment [8], in experiment [10] and in experiment [11] was > 1000 each time.

On to `O=C(Oc1cccc(N2CCS(=O)(=O)CC2)c1)N1CCN(c2ccc(F)cc2)CC1`, for which the outcome in [1], in experiment [4], in experiment [5] and in experiment [6] was inactive. For the same compound, the IC50 in [2] was 12.5 nM; in [7], > 1000 nM; in experiment [9], 20.5 nM. Also, the Ratio IC50 in experiment [3], in [8], in [10] and in experiment [11] was > 1000 throughout.

For the compound `O=C(Oc1cccc(N2CCS(=O)(=O)CC2)c1)N1CCC(c2ccncc2)CC1`, the result in experiment [1], in [4], in experiment [5] and in experiment [6] was inactive. Further, the IC50 in experiment [2] is 75.5 nM; in [7], > 1000 nM; in experiment [9], 132 nM. Moreover, the Ratio IC50 in experiment [3], in [8], in [10] and in experiment [11] was > 1000 throughout.

As for `O=C(Oc1cccc(N2CCS(=O)(=O)CC2)c1)N1CCC(O)(c2ccccc2)CC1`, the result in experiment [1], in experiment [4], in [5] and in [6] was inactive. For the same compound, the figures for the half-inhibitory concentration (IC50) in [2], in experiment [7] and in [9] were 78.1 nM, > 1000 nM and 172 nM, respectively. Besides, the Ratio IC50 in [3], in [8], in [10] and in experiment [11] was > 1000 each time.

For `Cc1ccccc1C1CCN(C(=O)Oc2cccc(N3CCS(=O)(=O)CC3)c2)CC1`, the result in experiment [1], in experiment [4], in [5] and in experiment [6] was inactive. Besides, the half-maximal inhibitory concentration (IC50) is 10.3 nM in [2], > 1000 nM in experiment [7] and 15.9 nM in [9]. The Ratio IC50 in experiment [3], in experiment [8], in experiment [10] and in experiment [11] was > 1000 in each case.

Take `Cc1noc(C2CCN(C(=O)Oc3cccc(N4CCS(=O)(=O)CC4)c3)CC2)n1`: the outcome in [1], in experiment [4], in experiment [5] and in experiment [6] was inactive. Besides, the IC50 in experiment [2] is 120 nM; in experiment [7], > 1000 nM; in experiment [9] it was 147 nM. Moreover, the Ratio IC50 in [3], in [8], in experiment [10] and in experiment [11] was > 1000 in each case.

Take `C[C@H]1CN(c2ccc(F)cc2)CCN1C(=O)Oc1cccc(N2CCS(=O)(=O)CC2)c1`: the outcome in experiment [1], in [4], in experiment [5] and in experiment [6] was inactive. The 50% inhibitory concentration (IC50) in experiment [2] is 40.5 nM; in experiment [7], > 1000 nM; in experiment [9], 72.9 nM. Further, the Ratio IC50 in [3], in experiment [8], in experiment [10] and in experiment [11] was > 1000 in each case.

On to `O=C(Oc1cccc(N2CCS(=O)(=O)CC2)c1)N1CCN(c2ccccn2)CC1`, for which the outcome in [1], in experiment [4], in experiment [5] and in experiment [6] was inactive. The figures for the IC50 in experiment [2] and in [7] were 102 nM and > 1000 nM, respectively. For the same compound, the Ratio IC50 in experiment [3], in experiment [8], in experiment [10] and in experiment [11] was > 1000 throughout.

As for `N#Cc1ccc(N2CCN(C(=O)Oc3cccc(N4CCS(=O)(=O)CC4)c3)CC2)cc1`, the outcome in experiment [1], in experiment [4], in [5] and in [6] was inactive. Besides, the IC50 is 62.7 nM in [2], > 1000 nM in [7] and 89.3 nM in experiment [9]. In addition, the Ratio IC50 in experiment [3], in experiment [8], in experiment [10] and in experiment [11] was > 1000 in each case.
